# An excerpt weighted towards active compounds, which were near 2.1% of everything screened.
# MT1-MMP txn act = activates MT1-MMP transcription; activation factor at 10 µM; 0.16% of 86,000 active; HT1080 MT1-MMP promoter luciferase reporter, luminescence, overnight; active compounds read high;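 active means activation factor of at least 2 for MT1-MMP transcription at 10 µM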
# E coli RNAP = blocks E. coli RNA polymerase transcription; 0.2% of 62,000 active; P0A8V2; AID 559; fluorescence transcription assay; inhibition, %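 (tested at 10 µM)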; in the data active means inhibition above about 20%;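 further: 0% = enzyme without compound and 100% = no enzyme blank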
# TNAP act mid DEA = activators of human TNAP at intermediate phosphate acceptor. P05186. AID 813. 64,000 tested, under 10 active. activation factor at 20 µM. purified TNAP, CDP-star luminescence, 100 mM DEA, 30 min; active compounds read high; scale: 0 levamisole-inhibited, 1 vehicle-only enzyme;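 active means activation factor of at least 2 at 20 µM, relative to controls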
# SF-1 act = activates the human nuclear receptor SF-1 | 1.9% of 65,000 active | Q13285 | activation, % at 10 µM | CHO-K1 Gal4-SF-1 LBD luciferase reporter; % increase over DMSO SF-1-specific signal;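 active means activation above the mean activation of all tested compounds plus 3 SD, cut at about 50% in these data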
#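 Test system: transient Gal4-SF-1 LBD reporter, CHO-K1; Amount: 4,000 CHO-K1 cells per well; Doses: 10 µM only; Timing: compound exposure 20 h at 37 °C; Signal: luciferase light emission; Read-out basis: percent activation relative to DMSO median and mock-transfected background; Control set: DMSO negative control and −SF1 background wells; Replicates: one test per compound.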
# RORa activator = activates the human nuclear receptor RORA; 1.5% of 65,000 active; CHO-K1 Gal4-RORA LBD luciferase reporter, luminescence; percent increase over mock-subtracted basal signal; activation, % at 10 µM;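 active means activation above the mean of all tested compounds plus 3 SD, cut at about 49% in these data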;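 further: 0% = DMSO-treated RORA cells and 100% = added signal equal to DMSO minus mock-transfected cells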
# * marks the source's active call; other numbers are inactive results; . = no result shown.
SMILES,MT1-MMP txn act,E coli RNAP,TNAP act mid DEA,SF-1 act,RORa activator
O=C(Nc1ccncc1)c1cncc(Br)c1,1.1,3.6,0.9,14.9,-10.1
Cn1c(-c2cc3ccc(OC(=O)C(C)(C)C)cc3oc2=O)nc2ccccc21,1.6,.,.,.,.
O=C(Nc1ccc(N2CCCCC2)c(Cl)c1)c1cccnc1,1.7,7.8,0.9,75.1*,38.5
CC(C)Cn1c(SCC(=O)NCc2ccc(Cl)cc2)nnc1-c1cccc(S(=O)(=O)N2CCOCC2)c1,1.1,.,.,.,.
COc1ccc(CN(C(=O)CO)[C@@H](CO[Si](c2ccccc2)(c2ccccc2)C(C)(C)C)c2cccc(NC(C)=O)c2OC)cc1OC,1.2,.,.,.,.
Cn1cc(Cl)c(C(=O)OCC(=O)Nc2nc(-c3ccc(Br)cc3)cs2)n1,1.2,.,.,.,.
Cc1cccc(-n2ncc3c(N4CC(C)CC(C)C4)ncnc32)c1 (stereo unspecified),1.2,1.2,0.9,50.7*,46.9
Cc1ccc(-n2c(CNc3ccc(F)cc3)nnc2SCC(=O)N2CCCC2)cc1,1.1,36.4*,0.9,3.5,-18.1
CCn1c(C)nc2cc(C(=O)OC(C(F)(F)C(F)F)C(F)(F)C(F)F)ccc21,2.2*,8.6,0.9,-23.2,-12.1
Cc1nn(-c2ccccc2)c(C)c1NC(=O)c1cccs1,.,-8.0,0.9,-4.1,-8.1
CCOc1ccc(-c2cc(C(=O)N3CCN(c4ccccn4)CC3)c3ccccc3n2)cc1,0.9,3.9,0.9,90.9*,76.0*
COc1cc(NC(=O)c2cc3c(C)nc4ccccc4c3o2)cc(OC)c1OC,1.2,9.6,0.9,5.0,-11.2
C=CCSc1n[nH]c(-c2ccc(OC)cc2)n1,1.4,-3.9,0.4,67.5*,62.9*
CCCOC(=O)c1sc2nc3c(cc2c1N)C(=O)CCC3,1.3,4.1,0.9,60.5*,35.1
O=C(Nc1ccon1)c1csc2ccccc12,1.2,5.2,1,28.5,3.0
CN(C)c1ccc(-n2cc3c(=O)n(C)c(=O)n(C)c3c2)cc1,1.5,-1.5,1,14.4,48.7*
CCN(CC)CCN1C(=O)C(=O)/C(=C(/O)c2cnn(-c3ccccc3)c2C)C1c1ccc(C)o1 (stereo unspecified),1.5,.,.,.,.
CC(C)CNC(=O)c1cc(-c2ccc(Cl)c(Cl)c2)on1,1.4,3.7,0.9,24.9,33.7
O=C(CCCOc1ccccc1)N1CCN(c2ccccn2)CC1,0.8,4.0,0.9,25.6,55.7*
O=C(Nc1ccc(NC(=O)c2ccco2)nc1)c1cccnc1,1.2,9.5,0.9,54.8*,22.3
Cc1cc(NC(=O)c2oc3ccccc3c2C)ccc1-n1cnnn1,1.6,-3.3,0.9,8.6,86.0*
CCCCCCN(C(=O)CCCCCN1C(=O)NC(C2CCCCC2)C(C(=O)OCc2ccccc2)=C1C)C(C(=O)NCCCC)c1ccc(OCC(=O)OC)c(C(=O)OC)c1 (stereo unspecified),1.1,.,.,.,.
COc1ccc(OC)c(N=CC2=C(O)CC(C)(C)CC2=O)c1,1,.,0.9,13.8,10.2
O=C(c1ccco1)N1CCn2c1nc1ccccc12,1.7,5.2,0.9,41.0,62.0*
NC(=O)c1ccsc1NC(=O)c1ccc(S(=O)(=O)N2CCCCC2)cc1,1.3,5.7,1,35.5,77.6*
SMILES,MT1-MMP txn act,E coli RNAP,TNAP act mid DEA,SF-1 act,RORa activator
Cc1c(C(=O)Nc2ccccc2)sc2nc(-c3ccccc3)cn12,.,0.3,1,54.3*,58.2*
Cc1ccc(NC(=O)NC2CCCCC2)cc1Cl,1.3,11.5,1,73.8*,105.5*
CC1CN(Cc2nc3c(c(=O)n(C)c(=O)n3C)n2Cc2ccc(Cl)cc2)CC(C)O1 (stereo unspecified),1.2,11.9,1,9.3,6.4
COc1cc(-c2cc(C(=O)N3CCN(c4ccccn4)CC3)c3ccccc3n2)cc(OC)c1OC,1.1,-2.8,0.9,19.4,-7.5
COc1ccc(N=CC2=C(O)CCCC2=O)cc1,1.7,-4.2,1,52.2*,14.9
Cc1cccc(N2CCN(C(=O)C3CCCN(S(=O)(=O)c4cccc5cccnc45)C3)CC2)c1C (stereo unspecified),1,7.9,0.9,4.1,18.3
Clc1ccccc1OCCn1cnc2ccccc21,1.3,4.1,0.9,-7.7,51.1*
COc1ccc(NC(=O)C2CCCN2S(=O)(=O)c2cccc3cccnc23)c(OC)c1 (stereo unspecified),.,0.1,0.8,-12.4,-3.1
Cc1nc2cc(Cl)c(Cl)cc2nc1C,1.4,9.3,1,63.7*,88.8*
Cc1ccc(C2/C(=C(\O)c3cnn(-c4ccccc4)c3C)C(=O)C(=O)N2CCN(C)C)o1 (stereo unspecified),1.8,6.2,1,52.7*,8.6
NC(=O)c1cc2ccc(O)cc2oc1=Nc1ccccc1,1.2,4.8,0.9,17.1,32.0
c1ccc(N2CCN(c3nc4cc5c(cc4s3)OCCO5)CC2)cc1,1.3,7.7,0.9,61.4*,77.0*
CCCCOc1ccc(N2C(=O)CC(NCCc3ccc(S(N)(=O)=O)cc3)C2=O)cc1 (stereo unspecified),1.2,.,.,.,.
O=C(OCC(=O)N1CCCCCC1)c1cccs1,1.6,8.8,0.9,54.8*,13.7
CC(C)(C)c1csc(NC(=O)c2ccc(Cl)s2)n1,1.4,.,.,52.8*,53.5*
COc1ccc(-c2oc(/N=C/N3CCOCC3)c(C#N)c2-c2ccc(OC)cc2)cc1,1,6.2,0.9,3.2,-4.2
COc1ccc(NC(=O)c2cc(-c3ccc(C)o3)nc3ccccc23)cc1OC,1.2,4.3,1,23.6,53.0*
CCOC(=O)C1=C(N)n2c(s/c(=C\c3cccs3)c2=O)=C(C(=O)OCC)C1c1cccs1 (stereo unspecified),0.5,6.0,0.9,24.9,29.2
COc1ccc2nc(NC(=O)CSc3nnc(-c4ccoc4C)n3C)sc2c1,1.5,8.5,0.9,-6.8,107.4*
CC(=O)N1C2(C=CC1(C)C(=O)NCc1cc(F)cc(C(F)(F)F)c1)CCCCC2 (stereo unspecified),1.1,.,.,.,.
Cc1cc(C)cc(NC(=O)NC2CCN(CC(=O)Nc3c(C)cc(C)cc3C)CC2)c1,1.1,.,.,.,.
CCCCCCN(C(=O)CCCCCN1C(=O)NC(c2ccccc2-c2ccccc2)C(C(=O)OCc2ccccc2)=C1C)C(C(=O)NCCCC)c1ccc(OCC(=O)OC)c(C(=O)OC)c1 (stereo unspecified),1.1,.,.,.,.
COC(=O)c1ccc(C(/C=C/[C@@H](C)C(=O)NCc2ccccc2)NC(=O)OCc2ccccc2)cc1 (stereo partly specified),1.2,.,.,.,.
COCC(=O)Nc1ccccc1C(=O)Nc1ccc(OC)cc1,1.2,6.4,0.9,58.6*,18.7
Cc1ccc(S(=O)(=O)N2C(=O)CCC2C(=O)Nn2cnnc2)cc1 (stereo unspecified),1,.,.,.,.
SMILES,MT1-MMP txn act,E coli RNAP,TNAP act mid DEA,SF-1 act,RORa activator
CCc1nnc(NC(=O)CSc2nc(C)c3c(c2C#N)CCCC3)s1,1.2,3.2,1,54.6*,-9.3
Cc1ccc(S(=O)(=O)/N=C2/C=C(C3C(=O)CC(C)(C)CC3=O)C(=O)c3ccccc32)cc1,2.1*,.,.,.,.
O=c1oc2ccccc2c(Nc2ccccc2)c1[N+](=O)[O-],1,.,.,.,.
Cn1cccc1CNC(=O)Nc1ccc(Cl)c(Cl)c1,1.7,.,.,66.4*,59.6*
CCOC(=O)C1=C(c2ccccc2)OC(N)=C(C#N)C1C(C)C (stereo unspecified),1.2,39.7*,1,13.7,-18.3
O=C(O)c1cccc(OCc2ccccc2Cl)c1,1.3,8.2,0.9,80.1*,23.6
Nc1nc(NC(=O)c2cccs2)nn1-c1ccccc1,1.3,20.9*,0.8,77.2*,38.0
O=C(OCCCN=C1NS(=O)(=O)c2ccccc21)C1CC(=O)N(c2ccc(Cl)cc2)C1 (stereo unspecified),1,.,.,.,.

# From PubChem
